Data from ChEMBL document CHEMBL5653608 (Br J Pharmacol, 2011).
Activity calls are given as the source filed them. The rule behind the calls is not given here.

Key:
[1] = target: T1, Prostaglandin E2 receptor EP1 subtype (Homo sapiens, UniProt P34995); assay: Antagonist activity at human EP1 receptor expressed in CHO cells assessed as increase in cAMP level incubated for 30 mins followed by agonist addition measured after 90 mins; format: functional, cell-based
T1 sequence (P34995 whole entry): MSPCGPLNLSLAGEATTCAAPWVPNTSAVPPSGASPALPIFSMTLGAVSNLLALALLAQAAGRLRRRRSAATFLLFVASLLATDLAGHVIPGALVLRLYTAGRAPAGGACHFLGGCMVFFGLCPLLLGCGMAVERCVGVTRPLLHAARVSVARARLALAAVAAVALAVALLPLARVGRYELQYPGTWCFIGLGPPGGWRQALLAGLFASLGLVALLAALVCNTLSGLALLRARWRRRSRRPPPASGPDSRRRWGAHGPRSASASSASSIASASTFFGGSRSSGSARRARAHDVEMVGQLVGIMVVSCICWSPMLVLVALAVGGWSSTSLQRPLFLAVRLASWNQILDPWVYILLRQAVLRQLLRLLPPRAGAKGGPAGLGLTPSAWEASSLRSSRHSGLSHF

[2] = target: T1, Prostaglandin E2 receptor EP1 subtype; assay: Agonist activity at human EP1 receptor expressed in CHO cells incubated for 30 mins; format: functional, cell-based
[3] = target: T2, Prostaglandin E2 receptor EP3 subtype (Homo sapiens, UniProt P43115); assay: Antagonist activity at human EP3 receptor expressed in CHO cells assessed as increase in cAMP level incubated for 30 mins followed by agonist addition measured after 90 mins; format: functional, cell-based
T2 sequence (P43115 whole entry): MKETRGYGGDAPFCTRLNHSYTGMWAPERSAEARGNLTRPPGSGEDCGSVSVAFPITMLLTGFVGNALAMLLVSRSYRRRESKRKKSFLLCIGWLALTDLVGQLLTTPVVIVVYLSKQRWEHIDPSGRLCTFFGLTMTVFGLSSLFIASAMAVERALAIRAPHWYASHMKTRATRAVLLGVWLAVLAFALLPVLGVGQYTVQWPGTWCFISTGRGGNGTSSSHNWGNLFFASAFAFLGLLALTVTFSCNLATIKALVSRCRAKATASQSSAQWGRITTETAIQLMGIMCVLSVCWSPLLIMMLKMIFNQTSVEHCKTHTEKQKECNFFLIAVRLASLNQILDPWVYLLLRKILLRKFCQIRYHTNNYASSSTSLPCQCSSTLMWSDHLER

[4] = target: T2, Prostaglandin E2 receptor EP3 subtype; assay: Agonist activity at human EP3 receptor expressed in CHO cells incubated for 30 mins; format: functional, cell-based
[5] = target: Prostaglandin E2 receptor EP4 subtype (Homo sapiens, UniProt P35408); assay: Agonist activity at human EP4 receptor expressed in CHO cells incubated for 30 mins; format: functional, cell-based
How it was run: (§1)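 Reporter CHO cells (CRE β-lactamase host) stably expressing the human receptor, suspended in DMEM at 1 × 10^6 cells/mL. Compound in PBS/DMSO/pluronic buffer, preincubated with cells for 30 min at 37°C. In antagonist mode, agonist was then added for 90 min at 37°C; agonist mode used buffer instead. Cells were lysed by freezing, and cAMP was read by DiscoveRx enzyme-fragment luminescence after 4–20 h. Four-parameter logistic fit.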

[6] = target: T3, Prostaglandin D2 receptor (Homo sapiens, UniProt Q13258); assay: Antagonist activity at human DP1 receptor expressed in CHO cells incubated for 30 mins followed by agonist addition measured after 90 mins; format: functional, cell-based; how it was run: as §1
T3 sequence (Q13258 whole entry): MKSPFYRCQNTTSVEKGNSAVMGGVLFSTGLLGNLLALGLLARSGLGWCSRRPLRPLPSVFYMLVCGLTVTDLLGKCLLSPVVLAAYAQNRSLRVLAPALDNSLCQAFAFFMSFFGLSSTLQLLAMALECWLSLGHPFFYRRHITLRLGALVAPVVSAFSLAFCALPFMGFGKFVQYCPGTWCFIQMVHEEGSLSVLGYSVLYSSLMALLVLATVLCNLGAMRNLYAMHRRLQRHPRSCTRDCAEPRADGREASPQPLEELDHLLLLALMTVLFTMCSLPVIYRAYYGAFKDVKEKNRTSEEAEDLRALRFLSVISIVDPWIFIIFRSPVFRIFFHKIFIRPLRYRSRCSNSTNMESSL

[7] = target: T4, Prostaglandin D2 receptor 2 (Homo sapiens, UniProt Q9Y5Y4); assay: Antagonist activity at human CRTH2 receptor incubated for 30 mins followed by agonist addition measured after 90 mins; format: functional
T4 sequence (Q9Y5Y4 whole entry): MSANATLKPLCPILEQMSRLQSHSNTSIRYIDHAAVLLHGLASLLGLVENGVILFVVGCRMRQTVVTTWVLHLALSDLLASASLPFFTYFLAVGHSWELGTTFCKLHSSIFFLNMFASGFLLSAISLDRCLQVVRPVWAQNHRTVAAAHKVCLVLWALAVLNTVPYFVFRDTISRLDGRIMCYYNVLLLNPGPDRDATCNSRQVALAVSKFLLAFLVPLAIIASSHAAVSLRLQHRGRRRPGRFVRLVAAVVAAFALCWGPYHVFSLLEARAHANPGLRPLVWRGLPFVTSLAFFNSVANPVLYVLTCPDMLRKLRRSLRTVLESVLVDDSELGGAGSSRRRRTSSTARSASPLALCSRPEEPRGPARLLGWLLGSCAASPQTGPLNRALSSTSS
How it was run: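 CHO reporter cells expressing human CRTH2, run in the DiscoveRx cAMP format. Compound preincubated with cells for 30 min at 37°C, then cells were stimulated with 8 µM forskolin plus agonist for 90 min at 37°C. Cells were lysed at −80°C and cAMP was read by luminescence. IC50 from an unconstrained four-parameter logistic fit.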

Prostacyclin receptor = Prostacyclin receptor (Homo sapiens, UniProt P43119); assay: Displacement of [3H]-Iloprost from human IP receptor assessed as inhibition constant incubated for 2 hrs by TopCount NXT counter based analysis
How it was run: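 Radioligand displacement with [3H]iloprost (20 µL of a 100 nM stock), using HEK membranes expressing human IP (10 µg per well). Buffer was 10 mM HEPES, 10 mM MgCl2, 1 mM EDTA, pH 7.4, with top concentration 10 µM. Nonspecific binding was defined with 10 µM carbacyclin. Incubated 2 h at room temperature with shaking, then filtered on GF/B, washed cold and counted by scintillation. FP, TP and LTB4 assays were run externally.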

[8] = target: Prostaglandin F2-alpha receptor (Homo sapiens, UniProt P43088); assay: Displacement of [3H]-Iloprost from human FP receptor assessed as inhibition constant incubated for 2 hrs by TopCount NXT counter based analysis
Thromboxane A2 receptor = target: T5, Thromboxane A2 receptor (Homo sapiens, UniProt P21731); assay: Displacement of [3H]-Iloprost from human TP receptor assessed as inhibition constant incubated for 2 hrs by TopCount NXT counter based analysis
T5 sequence (P21731 whole entry): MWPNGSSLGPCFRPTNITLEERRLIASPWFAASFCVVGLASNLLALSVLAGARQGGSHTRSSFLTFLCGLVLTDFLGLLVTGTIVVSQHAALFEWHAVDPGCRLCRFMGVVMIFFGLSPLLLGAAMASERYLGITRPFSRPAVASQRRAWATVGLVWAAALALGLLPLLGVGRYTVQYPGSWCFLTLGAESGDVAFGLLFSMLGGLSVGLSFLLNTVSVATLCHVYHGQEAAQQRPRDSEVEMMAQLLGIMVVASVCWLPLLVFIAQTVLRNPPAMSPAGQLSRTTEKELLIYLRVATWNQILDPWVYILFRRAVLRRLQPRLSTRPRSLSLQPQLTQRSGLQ

[9] = Displacement of [3H]-Iloprost from human LTB4 receptor assessed as inhibition constant incubated for 2 hrs by TopCount NXT counter based analysis
[10] = Inhibition of EFS-induced contraction of human myometrium assessed as butaprost IC50 at 10 nM incubated for 60 mins (reference value: 27.8 nM); format: functional, tissue-based
How it was run: (§2)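 Human myometrial strips (donors aged 24–76) in a 15 mL Krebs bath at 37°C, under EFS at 15 V, 1.5 ms pulses, 10 s every 100 s, at a submaximal 15 Hz. Antagonist (10 or 100 nM) or vehicle was equilibrated for 60 min. Cumulative butaprost (0.1 nM–10 µM) or PGE2 (0.1 nM–3 µM) was given for at least five EFS responses per concentration. pKB was calculated from same-donor concentration ratios.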

[11] = Inhibition of EFS-induced contraction of human myometrium assessed as butaprost IC50 at 100 nM incubated for 60 mins (reference value: 27.8 nM); format: functional, tissue-based; how it was run: as §2
[12] = target: Prostaglandin E2 receptor EP2 subtype (Canis lupus familiaris) (UniProt Q9XT82); assay: Binding affinity to dog bronchiole EP2 receptor assessed as equilibrium binding constant incubated for 30 mins followed by agonist addition measured after 90 mins; format: tissue-based; settings: filed as antagonist, time 120.0 min
[13] = target: Prostaglandin E2 receptor EP2 subtype (Mus musculus) (UniProt Q62053); assay: Binding affinity to mouse trachea EP2 receptor assessed as equilibrium binding constant incubated for 30 mins followed by agonist addition measured after 90 mins; format: tissue-based; settings: filed as antagonist, time 120.0 min
Canis lupus familiaris = species on record: Canis lupus familiaris; assay: Induction of relaxation in PGE2-induced carbachol pre-contracted rings of Beagle dog bronchioles at 3 to 100 nM incubated for 1 hr; format: functional, tissue-based; settings: Bronchiole, dose 3-100 nM
How it was run: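 Beagle bronchiole rings held at 1 g tension in Krebs at 37°C (with propranolol and phentolamine), primed with 80 mM KCl. Rings were precontracted with 1 µM carbachol, then antagonist (3–100 nM) or vehicle was equilibrated for 1 h. Cumulative PGE2 relaxation curves followed, with final 10 µM nifedipine defining maximal relaxation. KB by the Lew and Angus method.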

[14] = Induction of relaxation in PGE2-induced carbachol pre-contracted C57BL/6 mouse trachea incubated for 30 mins; format: functional, tissue-based
How it was run: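 Male C57BL/6 tracheal rings at 0.35 g tension in Krebs (95% O2/5% CO2, 37°C). Rings were precontracted with 10 µM carbachol before cumulative half-log PGE2 (0.1 nM–30 µM). Curves were repeated in the same ring after 30 min with 3 nM antagonist or DMSO, and 10 µM forskolin set maximal relaxation. pKB = log(CR−1) − log[B].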

[15] = Induction of relaxation in PGE2-induced carbachol pre-contracted C57BL/6 mouse trachea at 1 to 3 uM incubated for 30 mins relative to control (reference value: 11 +/- 3.2%); format: functional; parameters: scale not given: the % may be the effect or the level left; settings: dose 1-3 µM, 0.5 h
[16] = Induction of relaxation in PGE2-induced carbachol pre-contracted C57BL/6 mouse trachea at 100 nM incubated for 30 mins relative to control (reference value: 11 +/- 3.2%); format: functional; parameters: scale not given: the % may be the effect or the level left; settings: 0.5 h
Rattus norvegicus [17] = assay: Effect on butaprost induced cutaneous blood flow in po dosed Sprague-Dawley rat measured upto 95 mins; format: functional, organism-based; settings: dose 1-10 mg/kg
How it was run: (§3)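 Sprague Dawley rats (442–515 g) dosed orally with compound or vehicle (0.5% methylcellulose/0.1% Tween 80, 1 mL/kg). About 1 h 25 min later rats were placed under isoflurane and the abdomen shaved. Baseline laser Doppler scans were taken every 5 min for 35 min. Then 10 µL s.c. PGE2 (3 µg/mL) or butaprost (30 µg/mL) was injected, and scanning continued 60 min. Responses were vehicle-subtracted and normalized to the final three baselines. Peak and AUC0–60 were calculated.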

Rattus norvegicus [18] = assay: Effect on butaprost-induced cutaneous blood flow in Sprague-Dawley rat assessed as reduction in mean cutaneous blood flow peak response at 10 mg/kg, po measured upto 95 mins; format: functional; parameters: scale not given: the % may be the effect or the level left; settings: 1.583 h; how it was run: as §3
Rattus norvegicus [19] = assay: Effect on butaprost-induced cutaneous blood flow in Sprague-Dawley rat assessed as reduction in mean cutaneous blood flow peak response by measuring AUC(0 to 60 mins) at 10 mg/kg, po measured upto 95 mins; format: functional; parameters: scale not given: the % may be the effect or the level left; settings: 1.583 h; how it was run: as §3
[20] = Free plasma concentration in Sprague-Dawley rat at 1 to 10 mg/kg, po measured after 1.5 hrs; format: ADME, organism-based; settings: in vivo, dose 1-10 mg/kg
[21] = Free plasma concentration in Sprague-Dawley rat at 1 to 10 mg/kg, po measured after 3 hrs; format: ADME, organism-based; settings: in vivo, dose 1-10 mg/kg
[22] = Clearance in Sprague-Dawley rat at 1 mg/kg, po; format: ADME, organism-based; settings: in vivo
[23] = Volume of distribution in Sprague-Dawley rat at 1 mg/kg, po; format: ADME, organism-based; settings: in vivo
[24] = Terminal half life in Sprague-Dawley rat at 1 mg/kg, po; format: ADME, organism-based; settings: in vivo, read-out: beta t1/2 (converted)
[25] = Oral bioavailability in Sprague-Dawley rat at 1 mg/kg; format: ADME, organism-based; settings: in vivo
Mus musculus = species on record: Mus musculus; assay: Induction of relaxation in PGE2-induced carbachol pre-contracted C57BL/6 mouse trachea at 1 to 3 nM incubated for 30 mins; settings: dose 1-3 nM

Prostacyclin receptor, sequence (P43119 whole entry): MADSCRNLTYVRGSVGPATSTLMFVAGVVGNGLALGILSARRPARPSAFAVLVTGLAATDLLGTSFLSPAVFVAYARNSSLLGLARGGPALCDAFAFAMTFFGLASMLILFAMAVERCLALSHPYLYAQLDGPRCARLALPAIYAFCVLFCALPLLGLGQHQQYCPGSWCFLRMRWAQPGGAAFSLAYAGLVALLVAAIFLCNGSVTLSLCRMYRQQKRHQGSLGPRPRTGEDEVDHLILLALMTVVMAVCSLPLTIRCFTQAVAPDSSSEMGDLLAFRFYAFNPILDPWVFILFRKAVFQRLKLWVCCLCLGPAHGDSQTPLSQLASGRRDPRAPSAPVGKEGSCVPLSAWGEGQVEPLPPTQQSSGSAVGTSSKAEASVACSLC
Prostaglandin E2 receptor EP2 subtype (Canis lupus familiaris), sequence (Q9XT82 whole entry): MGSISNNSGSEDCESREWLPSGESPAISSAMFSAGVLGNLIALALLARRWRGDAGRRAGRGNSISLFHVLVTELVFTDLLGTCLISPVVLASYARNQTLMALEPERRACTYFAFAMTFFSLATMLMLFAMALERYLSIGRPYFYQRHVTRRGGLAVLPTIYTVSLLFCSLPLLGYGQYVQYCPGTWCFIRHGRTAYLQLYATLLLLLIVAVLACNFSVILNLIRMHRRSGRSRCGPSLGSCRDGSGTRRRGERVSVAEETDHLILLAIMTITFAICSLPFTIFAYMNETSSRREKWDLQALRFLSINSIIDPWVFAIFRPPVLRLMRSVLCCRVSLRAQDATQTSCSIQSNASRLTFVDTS
Prostaglandin E2 receptor EP4 subtype, sequence (P35408 whole entry, the tested form may be a part): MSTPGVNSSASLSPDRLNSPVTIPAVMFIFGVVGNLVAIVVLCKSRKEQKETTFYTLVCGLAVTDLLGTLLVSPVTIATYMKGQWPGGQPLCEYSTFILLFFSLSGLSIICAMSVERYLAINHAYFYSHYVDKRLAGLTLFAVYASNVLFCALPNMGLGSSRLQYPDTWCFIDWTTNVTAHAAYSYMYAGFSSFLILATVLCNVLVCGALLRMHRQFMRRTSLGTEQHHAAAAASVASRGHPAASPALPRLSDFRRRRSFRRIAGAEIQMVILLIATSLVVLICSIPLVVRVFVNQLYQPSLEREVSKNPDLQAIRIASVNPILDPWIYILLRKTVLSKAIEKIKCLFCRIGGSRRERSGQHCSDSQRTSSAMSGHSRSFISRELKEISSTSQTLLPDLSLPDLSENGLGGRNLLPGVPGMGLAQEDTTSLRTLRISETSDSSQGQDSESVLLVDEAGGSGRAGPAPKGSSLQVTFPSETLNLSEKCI
Prostaglandin E2 receptor EP2 subtype (Mus musculus), sequence (Q62053 whole entry): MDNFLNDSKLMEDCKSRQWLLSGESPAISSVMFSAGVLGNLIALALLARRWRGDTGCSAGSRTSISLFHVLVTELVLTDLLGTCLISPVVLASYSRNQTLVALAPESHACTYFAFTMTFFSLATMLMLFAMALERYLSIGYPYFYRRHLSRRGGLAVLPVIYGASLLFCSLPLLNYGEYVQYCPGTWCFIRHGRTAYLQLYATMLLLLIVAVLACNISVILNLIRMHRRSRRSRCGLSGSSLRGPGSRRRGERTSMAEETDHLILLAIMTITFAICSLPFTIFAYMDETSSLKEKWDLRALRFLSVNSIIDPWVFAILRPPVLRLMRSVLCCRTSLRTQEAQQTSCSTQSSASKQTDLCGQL
Prostaglandin F2-alpha receptor, sequence (P43088 whole entry): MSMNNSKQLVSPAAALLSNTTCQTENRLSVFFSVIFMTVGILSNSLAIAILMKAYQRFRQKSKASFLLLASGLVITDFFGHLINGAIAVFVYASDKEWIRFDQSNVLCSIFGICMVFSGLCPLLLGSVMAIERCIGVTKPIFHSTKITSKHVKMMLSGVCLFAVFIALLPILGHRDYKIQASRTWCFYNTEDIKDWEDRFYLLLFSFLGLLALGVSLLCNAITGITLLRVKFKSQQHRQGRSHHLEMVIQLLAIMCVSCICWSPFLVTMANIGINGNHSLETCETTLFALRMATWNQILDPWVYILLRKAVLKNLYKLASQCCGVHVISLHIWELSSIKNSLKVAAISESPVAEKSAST

In the case of `COc1ccc2cc(OCC3(C(=O)O)CN(C(=O)c4ccc(F)cc4)C3)ccc2c1` [PF-04418948], the IC50 [1] is reported as over 10 µM, the EC50 [2] is reported as over 10 µM and the IC50 [3] is reported as over 10 µM. It also gave an EC50 [4] of over 10 µM, an EC50 [5] of over 33.3 µM and an IC50 [6] of over 32.8 µM. The IC50 [7] was 32 µM, the Ki (Prostacyclin receptor) was over 10 µM and the Ki [8] was over 10 µM. For the same compound, the Ki (Thromboxane A2 receptor) was over 10 µM, the Ki [9] was 4.8 µM and the IC50 [10] was 54 nM. For the same compound, the IC50 [11] was 353 nM, the Kb [12] was 2.5 nM and the Kb [13] was 1.3 nM. The Activity (Canis lupus familiaris) was “Active”, the IC50 [14] was 2.7 nM and the Activity [15] was 73.5%. The Activity [16] was 106.8%, the Activity (Rattus norvegicus [17]) was “Dose-Dependent Effect” and the Activity (Rattus norvegicus [18]) was 41%. For the same compound, the Activity (Rattus norvegicus [19]) was 61%, the “Cp(f)” value [20] was 170 nM and the “Cp(f)” value [21] was 94 nM. The CL/F [22] was 0.3 mL/min/kg, the Vd [23] was 0.1 L/kg and the half-life [24] was 528 min. For the same compound, the bioavailability [25] was 78% and the Activity (Mus musculus) was “Active”.
